# Laboratory results reported in ChEMBL document CHEMBL1125633, “1H-imidazo[4,5-c]quinolin-4-amines: novel non-xanthine adenosine antagonists” (J Med Chem, 1991).
# Key:
# Adenosine receptor A1 [1] = molecular target: T1, Adenosine receptor A1 (Rattus norvegicus, UniProt P25099); assay: Displacement of [3H]CPX from adenosine A1 receptor of rat brain cortical membrane
# T1 sequence (P25099 whole entry): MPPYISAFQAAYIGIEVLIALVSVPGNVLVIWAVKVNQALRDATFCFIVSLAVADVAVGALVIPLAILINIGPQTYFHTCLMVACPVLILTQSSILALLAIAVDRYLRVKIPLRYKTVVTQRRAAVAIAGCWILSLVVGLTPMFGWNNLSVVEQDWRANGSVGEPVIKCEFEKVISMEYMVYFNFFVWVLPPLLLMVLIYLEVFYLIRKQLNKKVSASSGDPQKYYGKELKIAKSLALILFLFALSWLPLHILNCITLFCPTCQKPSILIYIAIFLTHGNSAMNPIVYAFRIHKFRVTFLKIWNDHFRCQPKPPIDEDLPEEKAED
# Adenosine receptor A1 [2] = molecular target: T2, Adenosine receptor A1 (Bos taurus, UniProt P28190); assay: Displacement of [3H]CPX from adenosine A1 receptor of calf brain cortical membrane
# T2 sequence (P28190 whole entry): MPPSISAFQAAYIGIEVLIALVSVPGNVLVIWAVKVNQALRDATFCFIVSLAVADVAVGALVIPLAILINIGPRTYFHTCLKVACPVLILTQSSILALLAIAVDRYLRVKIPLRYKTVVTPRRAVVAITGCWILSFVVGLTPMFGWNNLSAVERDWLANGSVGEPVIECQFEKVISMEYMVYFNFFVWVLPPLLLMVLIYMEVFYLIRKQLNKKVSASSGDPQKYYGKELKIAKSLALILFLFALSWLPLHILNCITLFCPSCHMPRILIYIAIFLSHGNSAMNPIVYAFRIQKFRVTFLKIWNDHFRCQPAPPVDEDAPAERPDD
# Outline: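 Calf brain cortical membranes, about 15 μg protein, incubated with 0.1 nM [3H]CPX in 50 mM Tris-HCl pH 7.4 for 1 h at 25 °C in duplicate. Nonspecific binding was defined with 10 μM R-PIA. DMSO was at most 1% final. Filter-bound radioactivity was counted. Means of three experiments.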
# [3] = molecular target: Adenosine receptors; A1 & A2 (Rattus norvegicus) (UniProt P29276+P25099+P30543); assay: Ratio of Ki for adenosine A2 and A1 receptors; format: protein assay
# Adenosine A2 receptor [4] = molecular target: T3, Adenosine A2 receptor (Rattus norvegicus, UniProt P29276+P30543); assay: (§1) Binding affinity for adenosine A2 receptor using [3H]NECA in rat striatal membrane; format: cell membranes, Striatum
# [5] = molecular target: Adenosine A2 receptor (Rattus norvegicus) (UniProt P29276+P30543); assay: Inhibitory binding activity for adenosine A2 receptor using [3H]NECA in rat striatal membrane at 1 uM; format: cell membranes; details: Striatum
# Outline: (§2)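 Rat striatal membranes from male Wistar rats, treated with 2 IU/mL adenosine deaminase for 30 min at 37 °C. Binding used about 50 μg protein and 4 nM [3H]NECA in 50 mM Tris-HCl, 10 mM MgCl2, pH 7.7, with 50 nM CPA added to block A1 sites. Nonspecific binding was defined with 100 μM CPA. Incubation 1 h at 25 °C in duplicate, ended by filtration and scintillation counting.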
# Adenosine A2 receptor [6] = molecular target: T3, Adenosine A2 receptor; assay: as §1; format: cell membranes, Striatum; outline: as §2; remark: listed apart in the source
Structure (SMILES),Ki (Adenosine receptor A1 [1]),Ki (Adenosine receptor A1 [2]),Ratio [3],Ki (Adenosine A2 receptor [4]),inhibition [5],Ki (Adenosine A2 receptor [6])
C[C@H](Cc1ccccc1)Nc1[nH]c2ccccc2c2ncnc1-2,0.31 µM,0.074 µM,2.6,0.81 µM,–,–
Nc1[nH]c2ccccc2c2nc(-c3ccccc3)nc1-2,0.034 µM,0.017 µM,–,0.29 µM,–,–
c1ccc(-c2nc3c(NC4CCCC4)[nH]c4ccccc4c-3n2)cc1,0.01 µM,0.0015 µM,–,0.45 µM,–,–
c1ccc(Nc2nc3ccccc3c3[nH]c(C4CCCC4)nc23)cc1,0.23 µM,0.023 µM,–,–,6%,–
Nc1[nH]c2ccccc2c2nc(C3CCCC3)nc1-2,0.27 µM,0.29 µM,3,0.74 µM,–,–
c1ccc2c3nc(C4CCCC4)nc-3c(NC3CCCC3)[nH]c2c1,0.039 µM,0.0091 µM,–,0.45 µM,–,–
c1ccc2c3ncnc-3c(NC3CCCC3)[nH]c2c1,0.043 µM,0.01 µM,6.7,0.29 µM,–,–
C[C@@H](Cc1ccccc1)Nc1[nH]c2ccccc2c2ncnc1-2,1.5 µM,0.46 µM,1.9,2.8 µM,–,–
c1ccc(Nc2[nH]c3ccccc3c3ncnc2-3)cc1,2.1 µM,0.49 µM,5,–,–,10.5 µM
c1ccc(Nc2[nH]c3ccccc3c3nc(-c4ccccc4)nc2-3)cc1,0.46 µM,0.05 µM,–,–,9%,–
Nc1[nH]c2ccccc2c2ncnc1-2,1.6 µM,1.7 µM,0.9,–,–,1.4 µM
